Reference: ChEMBL document CHEMBL4715748, “Synthesis and biological investigation of new equatorial (β) stereoisomers of 3-aminotropane arylamides with atypical antipsychotic profile” (Bioorg Med Chem, 2016)
pKi: −log10 of the molar value.

Legend:
Mus musculus [1] = experiment: Inhibition of 8-OH-DPAT-induced hypothermia in Swiss albino mouse assessed as change in rectal body temperature at 0.3 mg/kg, sc pretreated with compound for 45 mins followed by 8-OH-DPAT challenge and measured after 60 min by thermometer (reference value: -1.3 degreeC); format: functional, organism-based; conditions: time 105.0 min
Mus musculus [2] = experiment: Inhibition of 8-OH-DPAT-induced hypothermia in Swiss albino mouse assessed as change in rectal body temperature at 0.3 mg/kg, sc pretreated with compound for 45 mins followed by 8-OH-DPAT challenge and measured after 15 min by thermometer (reference value: -1.8 degreeC); format: functional, organism-based; conditions: time 60.0 min
[3] = Effect on 8-OH-DPAT-induced lower lip retraction in Wistar rat at 0.2 mg/kg, sc pretreated with compound for 15 mins followed by 8-OH-DPAT challenge and measured after 15 mins (reference value: 2.7 to 2.8); conditions: time 30 min, 0.5 h
Mus musculus [4] = experiment: Inhibition of 8-OH-DPAT-induced hypothermia in Swiss albino mouse assessed as change in rectal body temperature at 0.3 mg/kg, sc pretreated with compound for 45 mins followed by 8-OH-DPAT challenge and measured after 30 min by thermometer (reference value: -1.7 degreeC); format: functional, organism-based; conditions: time 75.0 min
Mus musculus [5] = experiment: Inhibition of 8-OH-DPAT-induced hypothermia in Swiss albino mouse assessed as change in rectal body temperature at 0.3 mg/kg, sc pretreated with compound for 45 mins followed by 8-OH-DPAT challenge and measured after 45 min by thermometer (reference value: -1.3 degreeC); format: functional, organism-based; conditions: time 90.0 min
[6] = Effect on 8-OH-DPAT-induced lower lip retraction in Wistar rat at 0.1 mg/kg, sc pretreated with compound for 45 mins followed by 8-OH-DPAT challenge and measured after 15 mins (reference value: 2.7 to 2.8); format: functional; conditions: time 60 min, 1 h
[7] = Effect on body temperature in Swiss Albino mouse assessed as rectal body temperature at 10 mg/kg, ip measured after 120 mins by thermometer (reference value: 0.15 to 1.11 degreeC); format: organism-based; conditions: in vivo, 2 h
[8] = Effect on body temperature in Swiss Albino mouse assessed as rectal body temperature at 20 mg/kg, ip measured after 90 mins by thermometer (reference value: 0.18 to 0.63 degreeC); format: ADME, organism-based; conditions: in vivo, 1.5 h
Mus musculus [9] = experiment: Effect on 8-OH-DPAT-induced hypothermia in Swiss albino mouse assessed as change in rectal body temperature at 20 mg/kg, ip pretreated with compound for 45 mins followed by 8-OH-DPAT challenge and measured after 60 min by thermometer (reference value: -0.66 to -0.5 degreeC); format: functional, organism-based; conditions: time 105.0 min
Mus musculus [10] = experiment: Effect on 8-OH-DPAT-induced hypothermia in Swiss albino mouse assessed as change in rectal body temperature at 10 mg/kg, ip pretreated with compound for 45 mins followed by 8-OH-DPAT challenge and measured after 15 min by thermometer (reference value: -1.82 to -1.66 degreeC); format: functional, organism-based; conditions: time 60.0 min
Mus musculus [11] = experiment: Effect on 8-OH-DPAT-induced hypothermia in Swiss albino mouse assessed as change in rectal body temperature at 20 mg/kg, ip pretreated with compound for 45 mins followed by 8-OH-DPAT challenge and measured after 30 min by thermometer (reference value: -1.36 to -1.12 degreeC); format: functional, organism-based; conditions: time 75.0 min
[12] = Effect on body temperature in Swiss Albino mouse assessed as rectal body temperature at 20 mg/kg, ip measured after 120 mins by thermometer (reference value: 0.15 to 1.11 degreeC); format: ADME, organism-based; conditions: in vivo, 2 h
Mus musculus [13] = experiment: Effect on 8-OH-DPAT-induced hypothermia in Swiss albino mouse assessed as change in rectal body temperature at 20 mg/kg, ip pretreated with compound for 45 mins followed by 8-OH-DPAT challenge and measured after 15 min by thermometer (reference value: -1.82 to -1.66 degreeC); format: functional, organism-based; conditions: time 60.0 min
Mus musculus [14] = experiment: Effect on 8-OH-DPAT-induced hypothermia in Swiss albino mouse assessed as change in rectal body temperature at 10 mg/kg, ip pretreated with compound for 45 mins followed by 8-OH-DPAT challenge and measured after 45 min by thermometer (reference value: -1.04 to -0.78 degreeC); format: functional, organism-based; conditions: time 90.0 min
Mus musculus [15] = experiment: Antipsychotic activity Swiss Albino mouse assessed as inhibition of DOI-induced head twitching by measuring number of episodes at 2.5 mg/kg, ip administered 30 mins prior to DOI stimulation (reference value: 19.63 to 19.88); format: functional; conditions: 0.5 h
Outline: (§1)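 Male Albino Swiss mice (24–28 g) were habituated to sawdust-lined cages 20 min before the first treatment. Compounds were suspended in 1% aqueous Tween 80 and given i.p. 30 min before (±)-DOI, 2.5 mg/kg i.p. in aqueous solution. Head twitches were counted blind over 20 min, n=8 per group, mean ± SEM, one-way ANOVA with Dunnett's test.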

[16] = Effect on body temperature in Swiss Albino mouse assessed as rectal body temperature at 10 mg/kg, ip measured after 30 mins by thermometer (reference value: 0.16 to 0.33 degreeC); format: organism-based; conditions: in vivo, 0.5 h
Mus musculus [17] = experiment: Effect on 8-OH-DPAT-induced hypothermia in Swiss albino mouse assessed as change in rectal body temperature at 20 mg/kg, ip pretreated with compound for 45 mins followed by 8-OH-DPAT challenge and measured after 45 min by thermometer (reference value: -1.04 to -0.78 degreeC); format: functional, organism-based; conditions: time 90.0 min
[18] = Effect on body temperature in Swiss Albino mouse assessed as rectal body temperature at 20 mg/kg, ip measured after 30 mins by thermometer (reference value: 0.16 to 0.33 degreeC); format: ADME, organism-based; conditions: in vivo, 0.5 h
[19] = Effect on body temperature in Swiss Albino mouse assessed as rectal body temperature at 10 mg/kg, ip measured after 90 mins by thermometer (reference value: 0.18 to 0.63 degreeC); format: ADME, organism-based; conditions: in vivo, 1.5 h
Mus musculus [20] = experiment: Effect on 8-OH-DPAT-induced hypothermia in Swiss albino mouse assessed as change in rectal body temperature at 10 mg/kg, ip pretreated with compound for 45 mins followed by 8-OH-DPAT challenge and measured after 30 min by thermometer (reference value: -1.36 to -1.12 degreeC); format: functional, organism-based; conditions: time 75.0 min
[21] = Effect on 8-OH-DPAT-induced lower lip retraction in Wistar rat at 10 mg/kg, ip pretreated with compound for 45 mins followed by 8-OH-DPAT challenge and measured after 15 mins (reference value: 2.7 to 2.8); format: functional; conditions: time 60 min, 1 h
[22] = biological target: Dopamine D2 receptor and Serotonin 2a receptor (D2 and 5HT2a) (Rattus norvegicus) (UniProt P61169+P14842); experiment: Ratio of pKi for displacement of [3H]-ketanserin from rat cerebral cortex 5HT2A receptor measured after 20 mins by liquid scintillation counter method to pKi for displacement of [3H] Spiperone from rat striatum dopamine D2 receptor measured after 30 mins by liquid scintillation counter method
Chain of Dopamine D2 receptor and Serotonin 2a receptor (D2 and 5HT2a) (Rattus norvegicus) (P14842 whole entry, looked up): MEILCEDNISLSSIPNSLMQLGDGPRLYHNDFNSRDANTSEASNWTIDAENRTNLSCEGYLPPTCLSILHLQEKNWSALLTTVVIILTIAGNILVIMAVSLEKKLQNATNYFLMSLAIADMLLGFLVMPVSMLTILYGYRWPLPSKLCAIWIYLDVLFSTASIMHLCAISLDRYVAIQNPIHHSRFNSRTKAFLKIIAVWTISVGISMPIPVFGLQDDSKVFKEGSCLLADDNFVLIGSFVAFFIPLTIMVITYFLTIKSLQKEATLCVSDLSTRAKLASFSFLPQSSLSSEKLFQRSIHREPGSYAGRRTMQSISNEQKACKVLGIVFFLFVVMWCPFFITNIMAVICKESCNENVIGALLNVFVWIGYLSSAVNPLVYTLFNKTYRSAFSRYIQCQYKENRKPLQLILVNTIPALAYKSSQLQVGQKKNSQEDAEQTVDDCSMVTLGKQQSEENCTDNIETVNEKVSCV
Chain of Dopamine D2 receptor and Serotonin 2a receptor (D2 and 5HT2a) (Rattus norvegicus) (P61169 whole entry, looked up): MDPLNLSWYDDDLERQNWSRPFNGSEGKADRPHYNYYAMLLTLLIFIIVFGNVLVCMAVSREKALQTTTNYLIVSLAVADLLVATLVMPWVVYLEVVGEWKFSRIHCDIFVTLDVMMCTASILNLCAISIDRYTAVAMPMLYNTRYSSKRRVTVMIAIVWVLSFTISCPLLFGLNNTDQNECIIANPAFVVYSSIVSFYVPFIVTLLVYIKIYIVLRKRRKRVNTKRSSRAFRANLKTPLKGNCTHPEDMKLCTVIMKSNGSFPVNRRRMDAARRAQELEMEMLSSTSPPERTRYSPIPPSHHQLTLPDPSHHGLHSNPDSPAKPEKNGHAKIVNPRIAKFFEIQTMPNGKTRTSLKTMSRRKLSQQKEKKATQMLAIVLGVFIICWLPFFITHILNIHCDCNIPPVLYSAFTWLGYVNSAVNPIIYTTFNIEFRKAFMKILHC
Outline: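 Ratio of pKi values, 5-HT2A over D2, computed from competition radioligand binding in rat brain tissue.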

[23] = Effect on body temperature in Swiss Albino mouse assessed as rectal body temperature at 10 mg/kg, ip measured after 60 mins by thermometer (reference value: 0.33 to 0.61 degreeC); format: ADME, organism-based; conditions: in vivo, 1 h
[24] = biological target: 5-hydroxytryptamine receptor 2A (Rattus norvegicus, UniProt P14842); experiment: Displacement of [3H]-ketanserin from rat cerebral cortex 5HT2A receptor measured after 20 mins by liquid scintillation counter method
Chain of 5-hydroxytryptamine receptor 2A (P14842 whole entry): as the sequence (P14842 whole entry, looked up) above
Outline: (§2)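 Competition binding in rat brain tissue membranes against D2, 5-HT1A and 5-HT2A sites; Ki reported as mean ± S.E.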

[25] = biological target: T1, 5-hydroxytryptamine receptor 1A (Rattus norvegicus, UniProt P19327); experiment: Displacement of [3H]-8-OH-DPAT from rat cerebral cortex 5HT1A receptor measured after 15 mins by liquid scintillation counter method
T1 sequence (P19327 whole entry): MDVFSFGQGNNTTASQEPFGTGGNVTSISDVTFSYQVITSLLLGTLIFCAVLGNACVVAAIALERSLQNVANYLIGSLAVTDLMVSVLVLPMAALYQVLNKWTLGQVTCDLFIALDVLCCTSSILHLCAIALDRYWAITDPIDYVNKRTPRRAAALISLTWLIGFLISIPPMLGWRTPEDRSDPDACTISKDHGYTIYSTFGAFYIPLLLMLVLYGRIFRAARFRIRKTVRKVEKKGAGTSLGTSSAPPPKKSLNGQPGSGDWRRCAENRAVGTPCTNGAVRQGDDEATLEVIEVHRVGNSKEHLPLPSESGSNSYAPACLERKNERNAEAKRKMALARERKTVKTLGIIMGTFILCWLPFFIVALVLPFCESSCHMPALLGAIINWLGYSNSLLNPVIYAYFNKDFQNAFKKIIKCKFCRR

D(2) dopamine receptor = D(2) dopamine receptor (Rattus norvegicus, UniProt P61169); experiment: Displacement of [3H] Spiperone from rat striatum dopamine D2 receptor measured after 30 mins by liquid scintillation counter method; outline: as §2
Chain of D(2) dopamine receptor (P61169 whole entry): as the sequence (P61169 whole entry, looked up) above

[26] = Half life in pooled human liver microsomes assessed as parent compound remaining at 2.5 uM measured up to 45 mins in presence of NADPH by LC-MS analysis; format: ADME, Microsome
Outline: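 Compound at 2.5 μM (added from 100 μM stock in 50/50 acetonitrile/water) with 1 mg/mL pooled human liver microsomes and 250 μM NADPH in 0.1 M potassium phosphate pH 7.4 at 37 °C after 5-min preincubation. Sampled at 5, 10, 15, 30, 45 min into ice-cold acetonitrile with atropine internal standard; parent quantified by LC-MS (ESI+, [M+H]+); no-NADPH controls; half-time derived.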

[27] = Effect on 8-OH-DPAT-induced lower lip retraction in Wistar rat at 20 mg/kg, ip pretreated with compound for 45 mins followed by 8-OH-DPAT challenge and measured after 15 mins (reference value: 2.7 to 2.8); format: functional; conditions: time 60 min, 1 h
Mus musculus [28] = experiment: Antipsychotic activity Swiss Albino mouse assessed as inhibition of DOI-induced head twitching by measuring number of episodes at 5 mg/kg, ip administered 30 mins prior to DOI stimulation (reference value: 19.63 to 19.88); format: functional; conditions: 0.5 h; outline: as §1
Mus musculus [29] = experiment: Antipsychotic activity Swiss Albino mouse assessed as inhibition of DOI-induced head twitching by measuring number of episodes at 10 mg/kg, ip administered 30 mins prior to DOI stimulation (reference value: 19.63 to 19.88); format: functional; conditions: 0.5 h; outline: as §1
[30] = Effect on body temperature in Swiss Albino mouse assessed as rectal body temperature at 20 mg/kg, ip measured after 60 mins by thermometer (reference value: 0.33 to 0.61 degreeC); format: ADME, organism-based; conditions: in vivo, 1 h
Mus musculus [31] = experiment: Effect on 8-OH-DPAT-induced hypothermia in Swiss albino mouse assessed as change in rectal body temperature at 10 mg/kg, ip pretreated with compound for 45 mins followed by 8-OH-DPAT challenge and measured after 60 min by thermometer (reference value: -0.66 to -0.5 degreeC); format: functional, organism-based; conditions: time 105.0 min

SMILES | deltaT [7] | deltaT [8] | deltaT (Mus musculus [9]) | deltaT (Mus musculus [10]) | deltaT (Mus musculus [11]) | deltaT [12] | deltaT (Mus musculus [13]) | deltaT (Mus musculus [14]) | Activity (Mus musculus [15]) | deltaT [16] | deltaT (Mus musculus [17]) | deltaT [18] | deltaT [19] | deltaT (Mus musculus [20]) | Activity [21] | Ratio pKi [22] | deltaT [23] | pKi [24] | pKi [25] | pKi (D(2) dopamine receptor) | further results
COc1ccccc1N1CCN(CCN(C(=O)C2CCCCC2)c2ccccn2)CC1 [WAY-100,635] |  |  |  |  |  |  |  |  |  |  |  |  |  |  |  |  |  |  |  |  | deltaT (Mus musculus [1]): -0.2 °C; deltaT (Mus musculus [2]): -0.6 °C; Activity [3]: 1.3; deltaT (Mus musculus [4]): -0.8 °C; deltaT (Mus musculus [5]): -0.5 °C; Activity [6]: 1.4
O=C(NC1CC2CCC(C1)N2Cc1ccccc1Cl)c1ccc2ccccc2c1 (stereo not drawn) | 1.34 °C | 0.44 °C | -1.53 °C | -0.97 °C | -2.12 °C | 1.39 °C | -2 °C | -0.62 °C | 20 | 0 °C | -2.18 °C | -0.36 °C | 0.84 °C | -1.17 °C | 2.5 | 0.86 | 0.96 °C | 6.40 | 6.80 | 7.46 | half-life at 2.5 µM [26]: 33 min; Activity [27]: 2; Activity (Mus musculus [28]): 14.75; Activity (Mus musculus [29]): 10.75; deltaT [30]: 0.44 °C; deltaT (Mus musculus [31]): -0.12 °C
COc1cccc(CN2C3CCC2CC(NC(=O)c2ccc4ccccc4c2)C3)c1 (stereo not drawn) | 0.7 °C | 0.81 °C | -0.97 °C | -1.52 °C | -1.65 °C | 1.26 °C | -1.25 °C | -0.87 °C | 16.63 | -0.03 °C | -1.33 °C | -0.1 °C | 0.17 °C | -1.32 °C | 2.4 | 0.81 | 0.03 °C | 6.18 | 6.67 | 7.59 | half-life at 2.5 µM [26]: 42.9 min; Activity [27]: 2.5; Activity (Mus musculus [28]): 14.25; Activity (Mus musculus [29]): 9.88; deltaT [30]: 0.57 °C; deltaT (Mus musculus [31]): -0.6 °C
